Key:
[1] = test system: Leishmania amazonensis; assay: Antileishmanial activity against transgenic Leishmania amazonensis amastigotes infected in CD-1 mouse peritoneal macrophages assessed as beta-lactamase activity after 72 hrs by nitrocefin dye-based spectrophotometric analysis; type: functional, organism-based
In short: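 Beta-lactamase-expressing promastigotes grown in RPMI 1640 GlutaMAX with HEPES, adenosine, folate, RPMI vitamins, 10% heat-inactivated FBS (pH 6.9); added 5:1 to CD-1 mouse peritoneal macrophages (1 × 10⁵ cells/well) for 24 h at 34 °C, washed twice with HBSS, then exposed to test concentrations for 72 h at 34 °C.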

[2] = test system: Leishmania donovani; assay: Antileishmanial activity against Leishmania donovani LV82 promastigotes expressing red fluorescent protein after 72 hrs by flow cytometric analysis; type: functional, organism-based; details: LV82, 72 h
[3] = Selectivity index, ratio of IC50 for human HT-29 cells to IC50 for Leishmania donovani LV82 promastigotes expressing red fluorescent protein; type: toxicity, cell-based; details: read-out: Ratio IC50
In short: (§1)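 Selectivity index calculated as HT-29 cytotoxicity IC50 divided by antileishmanial IC50.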

[4] = Selectivity index, ratio of IC50 for human HT-29 cells to IC50 for Leishmania amazonensis amastigotes; type: toxicity, cell-based; details: HT-29 cells versus Leishmania amazonensis amastigotes, read-out: Ratio IC50; in short: as §1
[5] = test system: HT-29; assay: Cytotoxicity against human HT-29 cells after 72 hrs by SRB assay; type: cell-based; details: HT-29, 72 h
In short: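 HT-29 cells, 9500 per well, exposed to a range of concentrations in triplicate for 72 h; 10% DMSO in water as carrier/negative control, paclitaxel positive control.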

Structure (SMILES)	IC50 [1]	IC50 [2]	selectivity ratio [3]	selectivity ratio [4]	IC50 [5] [µM]
CC(C)c1cc(C=O)c([C@@]2(C)CCCC(C)(C)[C@@H]2C=O)cc1O	> 10 µg/mL	> 10 µg/mL			
CC(C)C1=C(O)C(=O)C2=C(C1=O)[C@H](O)C[C@H]1C(C)(C)CCC[C@]21C [HORMINONE]	> 10 µg/mL	> 10 µg/mL			
Cc1ccc2cc(C(C)C)c(O)c3c2c1CCCC(C)(C)O3	> 10 µg/mL	> 10 µg/mL			
CC(C)c1cc2c(c(O)c1O)[C@@]1(C)CCCC(C)(C)C1=C(O)C2=O [14-DEOXYCOLEON U]	13 µM	> 60 µM	< 0.27	1	13.3
Cc1ccc2c3c1CCCC(C)(C)C3C(=O)C(C(C)C)=C2 (racemic)	> 10 µg/mL	> 10 µg/mL			
CC(C)C1=CC2=CC(=O)[C@H]3C(C)(C)CCC[C@]3(C)C2=C(O)C1=O [TAXODIONE]	14.3 µM	1.6 µM	1.6	0.2	2.5
CC(C)C1=C(O)C(=O)C2=C(CC[C@H]3C(C)(C)CCC[C@]23C)C1=O [ROYLEANONE]	> 10 µg/mL	> 10 µg/mL			
COCC(=O)[C@H]1C(C)(C)CCC[C@]1(C)C1=C(O)C(=O)C(C(C)C)=CC1=O	1.4 µM	6.9 µM	0.6	3.2	4.4
Cc1ccc2c3c1CCCC(C)(C)[C@@]3(O)C(=O)C(C(C)C)=C2	> 10 µg/mL	> 10 µg/mL			
CC(C)c1cc2c(cc1O)[C@@]1(C)CCCC(C)(C)C1=C(O)C2=O	> 10 µg/mL	> 10 µg/mL			
CC(C)C1=C(O)C(=O)C2=C(C1=O)[C@@H](O)C[C@H]1C(C)(C)CCC[C@]21C	> 10 µg/mL	> 10 µg/mL			
CC(C)c1cc2c(cc1O)[C@@]1(C)CCCC(C)(C)[C@@H]1CC2=O [SUGIOL]	> 10 µg/mL	> 10 µg/mL			
CC(C)c1cc2c(cc1O)[C@@]1(C)CCCC(C)(C)[C@@H]1[C@@H](O)C2=O	17.1 µM	24.6 µM	1.5	2.1	36
C[C@@H]1[C@H](O)[C@@H](C)/C=C/C=C/C=C/C=C/C=C/C=C/C=C/[C@H](O[C@@H]2O[C@H](C)[C@@H](O)[C@H](N)[C@@H]2O)C[C@@H]2O[C@](O)(C[C@@H](O)C[C@@H](O)[C@H](O)CC[C@@H](O)C[C@@H](O)CC(=O)O[C@H]1C)C[C@H](O)[C@H]2C(=O)O [AMPHOTERICIN B]	0.086 µM				
CC(C)c1cc2c(cc1O)[C@@]1(C)CCCC(C)(C)[C@@H]1CC2 [FERRUGINOL]	15.4 µM	45.7 µM	0.9	2.5	39.4
CO[C@@H]1C[C@H]2C(C)(C)CCC[C@]2(C)C2=C1C(=O)C(C(C)C)=C(O)C2=O	> 10 µg/mL	> 10 µg/mL			

— ChEMBL document CHEMBL3813634, “Antileishmanial and Cytotoxic Activity of Some Highly Oxidized Abietane Diterpenoids from the Bald Cypress, Taxodium distichum” (J Nat Prod, 2016)
